The values that follow come from ChEMBL document CHEMBL1145200, “4-Benzyl and 4-benzoyl-3-dimethylaminopyridin-2(1H)-ones: in vitro evaluation of new C-3-amino-substituted and C-5,6-alkyl-substituted analogues against clinically important HIV mutant strains” (J Med Chem, 2005).

Assay [1] deals with Human immunodeficiency virus 1. The assay can be described thus: In vitro inhibitory concentration against HIV-1 Y181C mutant strain. It counts as functional, organism-based. Summed up:
(§1)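 MT4 human T-lymphoblastoid cells, grown in RPMI 1640 with 10% fetal calf serum and antibiotics at 37 °C under 5% CO2. Mutant HIV-1 strains were added at 200 CCID50/well with 30 000 cells/well across a compound concentration range. After 5 days at 37 °C, viability was read by MTT colorimetry. EC50 is the concentration giving 50% infection relative to the drug-free control.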

In assay [2] the test system is Human immunodeficiency virus 1. The assay can be described thus: Selective index value (ratio of CC50 to IC50 value)against HIV LAI cell line. It counts as functional. In a few lines: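 Ratio of CC50 to IC50 against LAI. CC50 came from mock-infected MT4 cultures (30 000 cells/well) given the same compound concentration range, run in parallel with LAI-infected cultures (200 CCID50/well). Incubation was 5 days at 37 °C in 5% CO2, with MTT viability read-out.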

In assay [3] the test system is Human immunodeficiency virus 1. Description: In vitro inhibitory concentration against HIV K103N mutant strain. The class given is functional, organism-based. Summed up:
as §1

Assay [4] relates to Human immunodeficiency virus 1. Description: In vitro inhibitory concentration against HIV Y188L mutant strain. The class given is functional, organism-based. In a few lines: as §1
In assay [5] the test system is Human immunodeficiency virus 1. Description: In vitro inhibitory concentration against HIV LAI cell line. The conditions noted are these: Human immunodeficiency virus 1, LAI. The class given is functional, organism-based. In a few lines:
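HIV-1 LAI was added at 200 CCID50/well to MT4 human T-lymphoblastoid cells (30 000 cells/well) across a concentration range of compound. Cells were grown in RPMI 1640 with 10% fetal calf serum and antibiotics. After 5 days at 37 °C in 5% CO2, cell viability was read by MTT colorimetry. EC50 was the concentration giving 50% infection versus the drug-free control.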

Assay [6] concerns Human immunodeficiency virus 1. Description: In vitro inhibitory concentration against HIV L100I mutant strain. It counts as functional, organism-based. Summed up: as §1
Assay [7] deals with Human immunodeficiency virus 1. Description: In vitro inhibitory concentration value against HIV K103N and Y181C mutant strain. The class given is functional, organism-based. In a few lines:
as §1

Assay [8] deals with Human immunodeficiency virus 1. Description: In vitro inhibitory concentration against HIV L100I and K103N mutant strain. It counts as functional, organism-based. Summed up:
as §1

Assay [9] deals with Human immunodeficiency virus 1. Description: In vitro inhibitory concentration against HIV F227L and V106A mutant strain. The class given is functional, organism-based. Summed up:
as §1

The subject of assay [10] is Human immunodeficiency virus 1. The assay can be described thus: In vitro inhibitory concentration against HIV K101E and K103N mutant strain. It counts as functional, organism-based. In a few lines: as §1
For assay [11], the system named is Human immunodeficiency virus 1. The assay can be described thus: In vitro inhibitory concentration against HIV E138K mutant strain. The class given is functional, organism-based. In a few lines: as §1
Assay [12] concerns Human immunodeficiency virus 1. Description: In vitro inhibitory concentration against HIV F227C mutant strain. It counts as functional, organism-based. Summed up:
as §1

Assay [13] has as its system Human immunodeficiency virus 1. The assay can be described thus: In vitro inhibitory concentration against HIV G190A mutant strain. The class given is functional, organism-based. In a few lines: as §1
Assay [14] deals with Human immunodeficiency virus 1. Description: In vitro inhibitory concentration against HIV G190S mutant strain. The class given is functional, organism-based. Summed up:
as §1

Assay [15] has as its system Human immunodeficiency virus 1. Description: In vitro inhibitory concentration against HIV K101E mutant strain. The class given is functional, organism-based. Summed up:
as §1

Assay [16] concerns Human immunodeficiency virus 1. Description: In vitro inhibitory concentration against HIV V179E mutant strain. It counts as functional, organism-based. In a few lines: as §1

The term IC50 denotes the midpoint of a concentration-inhibition curve. Low readings indicate greater potency in that assay, high ones weaker potency in that assay. For the compound `CCc1c(C)[nH]c(=O)c(N(CC)CC)c1Cc1cc(C)cc(C)c1`, the IC50 came out at 1260 nM in assay [1], 398 nM in assay [3], 2510 nM in assay [4] and 16 nM in [5]. Besides, the SI in assay [2] came out at 6310.

With `COCCCc1c(C)nc(O)c(N(C)C)c1C(=O)c1cc(C)cc(C)c1`, the 50% inhibitory concentration (IC50) in assay [1] stood at 50 nM; in assay [3], 10 nM; in assay [6] it was 8 nM; in [4], 200 nM; in assay [5], 2 nM. Besides, the SI in assay [2] was 12600.

Consider `CCc1c(C)nc(O)c(NC(=S)NC(=O)c2ccccc2)c1Cc1cccc(C)c1`, for which the IC50 in assay [1] was 100000 nM; in assay [3], 100000 nM; in assay [4] it was 100000 nM; in assay [5] it was 6310 nM. Also, the SI in assay [2] amounted to 16.

As to `CCc1c(C)[nH]c(=O)c(N(C)C(C)COC)c1Cc1cc(C)cc(C)c1` (stereo not given), the IC50 in [1] turned out to be 398 nM; in assay [7], 8680 nM; in assay [8], 1000 nM; in assay [9] it was 10000 nM; in assay [10] it was 362 nM; in assay [11] it was 17 nM. The IC50 was found to be 869 nM in [12]; 78 nM in assay [13]; 62 nM in [14]; 58 nM in [15]; 79 nM in [3]; 79 nM in assay [6]. In addition, the IC50 in assay [16] was found to be 9 nM; in assay [4], 251 nM; in assay [5] it was 6 nM. In [2], the SI turned out to be 7940.

With `CCc1c(C)[nH]c(=O)c(N(C)CCCC#N)c1Cc1cccc(C)c1`, the half-inhibitory concentration (IC50) in [1] is 2000 nM; in assay [3] it was 316 nM; in assay [4], 3160 nM; in assay [5], 5 nM. Moreover, the SI in assay [2] turned out to be 12600.

For `CCc1c(C)[nH]c(=O)c(N(C)CC#N)c1Cc1cccc(C)c1`, the IC50 in assay [1] is 1580 nM; in assay [3], 316 nM; in [4] it was 12600 nM; in assay [5], 4 nM. Also, in assay [2], the SI was determined as 25100.

For `CCc1c(C)[nH]c(=O)c(-n2cccc2)c1Cc1cc(C)cc(C)c1`, the IC50 in [1] came to 1260 nM; in assay [3], 398 nM; in [4], 2000 nM; in assay [5] it was 12.6 nM. Besides, the SI in assay [2] is 1260.

As for `CCc1c(C)[nH]c(=O)c(N(C)CCCCCO)c1Cc1cccc(C)c1`, the IC50 in assay [1] came to 1580 nM; in assay [3] it was 501 nM; in [4] it was 5010 nM; in assay [5], 10 nM. Further, in assay [2], the SI stood at 6310.

For the compound `CCc1c(CO)nc(O)c(N(C)C)c1C(=O)c1cc(C)cc(C)c1`, the IC50 in [1] is 72 nM; in [7], 149 nM; in assay [8], 20 nM; in assay [9], 794 nM; in assay [10], 7 nM; in assay [11] it was 4 nM. In addition, the IC50 in assay [12] worked out at 234 nM; in assay [13], 3 nM; in assay [14], 2 nM; in [15] it was 5 nM; in [3] it was 3 nM; in assay [6], 1 nM. Also, the IC50 in [16] was 1 nM; in assay [4] it was 631 nM; in assay [5] it was 1 nM. For the same compound, the SI in assay [2] amounted to 12600.

As for `CCc1c(C)[nH]c(=O)c(N(C)CCOC)c1Cc1cccc(/C=C/C#N)c1`, the IC50 in assay [1] was found to be 40 nM; in [7], 398 nM; in assay [8], 50 nM; in [9], 1000 nM; in assay [3], 20 nM; in assay [6] it was 8 nM. Moreover, the IC50 in [4] stood at 316 nM; in [5], 1 nM. The SI in assay [2] is 10000.

On to `Cc1ccnc2c1NC(=O)c1cccnc1N2C1CC1` [NEVIRAPINE], for which the IC50 stood at 10000 nM in assay [1]; 100000 nM in [7]; 163 nM in assay [9]; 50 nM in [11]; 135 nM in assay [12]; 44 nM in [14]. The IC50 is 195 nM in assay [16] and 100000 nM in assay [4].
